The subject of data set [1] is TRAMP-C1A. Description: Inhibitory concentration to inhibit growth of C1A prostate cancer cell line by using MTT assay. It is filed as functional, cell-based. Conditions: Mus musculus. In outline: (§1)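 TRAMP mouse prostate cancer clonal lines, seeded at 2.5×10^4 (C1A), 2.0×10^4 (C2D, C2G) or 1.5×10^4 (C2H) cells/mL. Grown in DMEM high glucose with 10% FBS, insulin, pen-strep and 10^-8 M dihydrotestosterone at 37 °C, 5% CO2. After 24 h, switched to phenol-free medium with ethanol-dissolved compound. MTT read-out at 0, 24, 48 and 72 h: 4 h MTT, then SDS/HCl solubilisation overnight.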

In data set [2] the test system is TRAMP-C2H. Description: Inhibitory concentration to inhibit growth of C2H prostate cancer cell line by using MTT assay. It is filed as functional, cell-based. The conditions noted are these: Mus musculus. In outline:
as §1
In general terms: Formazan colour is commonly taken as a measure of viable cells.

Data set [3] concerns C2G cell line. Description: Inhibitory concentration to inhibit growth of C2G prostate cancer cell line by using MTT assay. It is filed as functional, cell-based, Homo sapiens. The conditions noted are these: Mus musculus. The procedure, abridged: as §1
The subject of data set [4] is C2D cell line. Description: Inhibitory concentration to inhibit growth of C2D prostate cancer cell line by using MTT assay. In kind it is functional, cell-based, Homo sapiens. The conditions noted are these: Mus musculus. In outline:
as §1

The test system of data set [5] is Mus musculus. Description: Compound was tested for number of animals that remain safe when administered intraperitoneally in mice (total no of deaths =750); 2/3. It is filed as functional.
A short description of data set [6]: Therapeutic index expressed as maximum tolerated / ED50 intravenously was determined. Conditions: iv; read-out: Therapeutic index. In outline: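 Therapeutic index calculated as maximum tolerated single ip dose in mice divided by iv ED50 (mg/kg/day × 4).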
For data set [7], the species on record is Mus musculus. As to the kind of experiment: Compound was tested for weight gain in mice; reduced. It is filed as functional, organism-based.
Data set [8] deals with Plasmodium falciparum. Description: In vitro antimalarial activity for Plasmodium falciparum NF54 infected mice (Mus musculus). In kind it is functional, organism-based. The procedure, abridged: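 In vitro antimalarial assay run in quadruplicate, with artemisinin as concurrent control (n = 3). EC50 taken from fitted dose-response curves.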
The subject of data set [9] is Mus musculus. As to the kind of experiment: Compound was tested for number of animals that remain safe when administered intraperitoneally in mice (total no of deaths =125); 0/3. In kind it is functional.
The subject of data set [10] is Mus musculus. As to the kind of experiment: Compound was tested for number of animals that remain safe when administered intraperitoneally in mice (total no of deaths =250); 1/3. It is filed as functional.
In data set [11] the test system is Mus musculus. Description: Compound was tested for number of animals that remain safe when administered intraperitoneally in mice (total no of deaths =500); 3/3. It is filed as functional.
For data set [12], the species on record is Mus musculus. As to the kind of experiment: Compound was tested for weight gain in mice; markedly reduced. In kind it is functional, organism-based.
In data set [13] the test system is Mus musculus. As to the kind of experiment: Compound was tested for number of animals that remain safe when administered intraperitoneally in mice (dose 500 mg/kg); deaths 3/3.
Data set [14] deals with Mus musculus. As to the kind of experiment: Compound was tested for number of animals that remain safe when administered intraperitoneally in mice (dose 250 mg/kg); deaths 1/3.
Data set [15] relates to Mus musculus. Description: Compound was tested for number of animals that remain safe when administered intraperitoneally in mice (dose 125 mg/kg); deaths 0/3.
Data set [16] concerns Mus musculus. As to the kind of experiment: Compound was tested for number of animals that remain safe when administered intraperitoneally in mice (total no of deaths =250); 0/3. It is filed as functional.
For data set [17], the system named is Mus musculus. As to the kind of experiment: Compound was tested for number of animals that remain safe when administered intraperitoneally in mice (total no of deaths =500); 1/3. In kind it is functional.
In data set [18] the test system is Mus musculus. Description: Compound was tested for number of animals that remain safe when administered intraperitoneally in mice (total no of deaths =750); 3/3. In kind it is functional.

The results in this text go back to ChEMBL document CHEMBL1149087, “Anticancer and antimalarial efficacy and safety of artemisinin-derived trioxane dimers in rodents” (J Med Chem, 2004).

Where a name gives a salt, the structure may show the parent alone.

As for `COc1cccc2c1C(=O)c1c(O)c3c(c(O)c1C2=O)C[C@@](O)(C(=O)CO)C[C@@H]3O[C@H]1C[C@H](N)[C@H](O)[C@H](C)O1` [DOXORUBICIN], the IC50 was determined as 0.0759 µM in [1], 0.0303 µM in data set [2], 0.0287 µM in [3] and 0.0465 µM in data set [4].

With `C[C@H]1[C@H](OC(=O)CCC(=O)OCC(CO)COC(=O)CCC(=O)O[C@@H]2O[C@@H]3O[C@]4(C)CC[C@H]5[C@H](C)CC[C@@H]([C@H]2C)[C@@]35OO4)O[C@@H]2OC3(C)CC[C@H]4[C@H](C)CC[C@@H]1[C@@]24OO3` (single isomer, unassigned), the half-maximal inhibitory concentration (IC50) turned out to be 0.0233 µM in data set [1], 0.0092 µM in data set [2], 0.0154 µM in data set [3] and 0.0185 µM in data set [4].

For `Nc1ccn([C@@H]2O[C@H](CO)[C@@H](O)C2(F)F)c(=O)n1` [GEMCITABINE HYDROCHLORIDE], the IC50 in data set [1] amounted to 0.009 µM; in [2], 0.0047 µM; in data set [3], 0.0037 µM; in data set [4] it was 0.0119 µM.

For the compound `C[C@H]1[C@H](OC(=O)CCC(=O)OCC(COC(=O)CCC(=O)O[C@@H]2O[C@@H]3O[C@]4(C)CC[C@H]5[C@H](C)CC[C@@H]([C@H]2C)[C@@]35OO4)COC(=O)c2cc[n+]([O-])cc2)O[C@@H]2O[C@]3(C)CC[C@H]4[C@H](C)CC[C@@H]1[C@@]24OO3` (stereo not given in full), the Therapeutic index in data set [5] came out at 2 mg/kg; in [9], 0 mg/kg; in [10], 1 mg/kg; in data set [11] it was 3 mg/kg. Moreover, the IC50 in [1] turned out to be 0.0846 µM; in data set [2] it was 0.0361 µM; in [3] it was 0.0474 µM; in data set [4] it was 0.0621 µM. Further, in data set [6], the selectivity ratio was found to be 156. For the same compound, the Activity entry in [7] was “Weight gain reduced”. Besides, the response in data set [8] was half-maximal at 0.00053 µM (EC50).

Take `C[C@@H]1CC[C@H]2[C@@H](C)C(=O)O[C@@H]3O[C@@]4(C)CC[C@@H]1[C@]32OO4` [ARTEMISININ]: in [8], the EC50 was 0.0088 µM.

With `C[C@H]1[C@H](OC(=O)CCC(=O)[O-])O[C@@H]2O[C@@]3(C)CC[C@H]4[C@H](C)CC[C@@H]1[C@@]24OO3.[Na+]` [SODIUM ARESUNATE], the Activity result in data set [12] is reported as “Weight gain markedly reduced”. Besides, the selectivity ratio in [6] was determined as 23. Moreover, it took 0.0015 µM to reach a half-maximal effect in data set [8] (EC50). Further, the Deaths in data set [13] stood at 3 deaths; in data set [14], 1 deaths; in data set [15], 0 deaths.

On to `C[C@H]1[C@H](OC(=O)CCC(=O)OCC(COC(=O)CCC(=O)O[C@@H]2O[C@@H]3O[C@]4(C)CC[C@H]5[C@H](C)CC[C@@H]([C@H]2C)[C@@]35OO4)C(=O)O)O[C@@H]2O[C@]3(C)CC[C@H]4[C@H](C)CC[C@@H]1[C@@]24OO3` (stereo not given in full), for which the half-maximal inhibitory concentration (IC50) in data set [1] is 0.159 µM; in [2], 0.116 µM; in data set [3], 0.134 µM; in data set [4] it was 0.231 µM. The Therapeutic index in data set [16] was determined as 0 mg/kg; in [9], 0 mg/kg; in [17], 1 mg/kg; in [18] it was 3 mg/kg. Besides, the selectivity ratio in data set [6] was found to be 167. Besides, the half-maximal effective concentration (EC50) in data set [8] is 0.0024 µM.

The term IC50 denotes the concentration that inhibits the measured activity by half. Read a low IC50 as greater potency. In general, EC50 refers to the concentration at which the effect is half-maximal. Read a low EC50 as an effect from little substance.
